# This is a sample that favours compounds with a hit; in the whole collection about 1.3% have one here.
# GSK3 alpha inh: blockers of GSK3A enzyme activity – biochemical, luminescence, cell-free homogeneous, HTS, primary screen; GSK-3 alpha kinase, ADP-Glo luminescence, 60 min; Glycogen synthase kinase-3 alpha (Homo sapiens), P49840; inhibition, % at 10 µM; hit rate 0.1% among 320,000;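 active = more than half of replicates show inhibition above 20%; inconclusive = some but at most half of replicates above 20% inhibition; inactive = no replicate shows inhibition above 20%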;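 note: GST-tagged GSK-3 alpha with peptide substrate and 25 µM ATP; 0% = DMSO neutral wells and 100% = GW8510 positive control wells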
# H9c2 TAG inh: inhibitors of triacylglycerol accumulation, primary screen, cell-based, uHTS, fluorescence, H9c2. H9c2 cells, Nile Red lipid (TAG) fluorescence; cells loaded with 200 µM oleic acid. inhibition, % at 12.5 µM. hit rate 0.66% among 230,000. AID 651582, 2012;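 active = pattern-corrected inhibition of lipid staining of at least 50% with the nuclear-stain viability signal not falling by more than 50%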;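 note: 0% = DMSO wells and 100% = triacsin C control wells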
# STK33 kinase inh: inhibitors of purified STK33 kinase, primary screen, biochemical, ADP-Glo luminescence, homogeneous, cell-free; MBP phosphorylation; inhibition, % at 10 µM; hit rate 0.073% among 320,000; AID 2661, 2010;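 active = inhibition at or above 25%, using the most active replicate where run in duplicate; inactive = inhibition below 25%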
# GSK3B inh: human GSK3beta kinase inhibitors, primary screen, biochemical, cell-free homogeneous, HTS. Glycogen synthase kinase-3 beta (Homo sapiens), P49841. GST-GSK3beta kinase, ADP-Glo luminescence, 60 min; hits give low values. activity score (negative = inhibition), % at 10 µM. hit rate 0.038% among 300,000;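 active = more than half of replicate wells score below -50%, meaning over 50% inhibition versus plate controls; inconclusive = some replicates but at most half score below -50%; inactive = no replicate scores below -50%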;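 note: 0% = median DMSO wells and -100% = median GW8510 positive control wells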
# Target sequence (P49841 whole entry, looked up): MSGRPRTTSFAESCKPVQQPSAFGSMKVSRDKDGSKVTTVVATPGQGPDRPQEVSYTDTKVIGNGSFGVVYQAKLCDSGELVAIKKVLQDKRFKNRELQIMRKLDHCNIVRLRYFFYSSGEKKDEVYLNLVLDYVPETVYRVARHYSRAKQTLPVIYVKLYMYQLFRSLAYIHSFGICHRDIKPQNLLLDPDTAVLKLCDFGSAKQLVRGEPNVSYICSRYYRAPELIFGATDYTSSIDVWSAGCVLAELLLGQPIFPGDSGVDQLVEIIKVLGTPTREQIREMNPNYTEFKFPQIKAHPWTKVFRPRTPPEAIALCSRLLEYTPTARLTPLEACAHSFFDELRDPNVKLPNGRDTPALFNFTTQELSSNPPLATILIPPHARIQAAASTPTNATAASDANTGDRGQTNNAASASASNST
#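 Assay system: GST-tagged human GSK3beta kinase, cell-free; Input: 1.6 ng GSK3beta; Medium: Tris/MgCl2 kinase buffer; Timing: 60 min enzyme reaction, room temperature; Signal: ADP-Glo luminescence quantifying ADP generated by kinase; Evaluation: score relative to plate controls; Benchmarks: DMSO neutral wells and GW8510 at 20 µM as positive.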
# Hep lipid drop: inhibitors of hepatocyte lipid droplet formation, primary screen, imaging, high-throughput imaging, BODIPY stain | inhibition, % at 6.5 µM | AID 1656, 2009 | hit rate 0.4% among 240,000 | AML12 mouse hepatocytes, oleate lipid droplets;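 active = lipid droplet intensity inhibited by at least 50%, with more than 500 cells counted; inconclusive = wells with under 300 cells, treated as cytotoxic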
#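 System: AML12 hepatocytes (mouse). Probe or stimulus: oleic acid at 100 µM to induce lipid droplet formation. Times: overnight treatment with compound plus oleate. Detection: Image-based BODIPY and DAPI two-channel analysis. Evaluation: percent inhibition of filter-corrected integrated lipid droplet intensity per well.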
# LANA-H2B inh: blockers of LANA interaction with H2A/H2B – biochemical, FP readout, HTS, primary screen | hit rate 0.6% among 320,000 | Protein LANA1 (Human herpesvirus 8 type P (isolate GK18)), Q9QR71 | inhibition, % (concentration not given with the values) | AID 2629, 2010 | cell-free LANA-H2A/H2B peptide, fluorescence polarization; in the data active = inhibition mostly above about 10%, no sharp cut-off; inactive = mostly below about 6.7%
# TAG conf: triacylglycerol accumulation inhibitors, retest, confirmation, cell-based, single concentration, Nile Red fluorescence, H9c2; shares compounds with H9c2 TAG inh; H9c2 lipid accumulation; cells loaded with 200 µM oleic acid; inhibition, % at 12.5 µM; hit rate 71% among 990; AID 651629, 2012;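 active = mean inhibition across replicates of 40% or more; inactive = mean inhibition below 40%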;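 note: plate controls were DMSO only wells for no effect and Triacsin C treated wells for full effect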
# * marks the source's active call; other numbers are inactive results; ? = inconclusive; . = no result given.
SMILES,GSK3 alpha inh,H9c2 TAG inh,STK33 kinase inh,GSK3B inh,Hep lipid drop,LANA-H2B inh,TAG conf
CCOc1ccc(Cc2nnc(SCC(=O)Nc3ccccc3)n(N)c2=O)cc1,-1.0,50.3*,-0.1,0.6,.,1.4,68.2*
Cc1sc(NC(=O)c2cccc([N+](=O)[O-])c2)c(C(N)=O)c1-c1ccc(C(C)(C)C)cc1,-0.5,81.9*,-0.5,0.5,-25.9,-6.0,30.0
COC(=O)c1c(NC(NC(=O)C(C)(C)C)C(Cl)(Cl)Cl)sc2c1CCC2 (centres undefined),-0.4,58.9*,-2.3,-0.2,.,0.2,65.1*
Nc1ccc(N=Nc2ccccc2)c2cccnc12,5.5,.,10.3,-2.9,41.7,2.5,.
COc1ccc(OC)c(N(CCN2C(=O)c3ccccc3C2=O)C(=O)CCl)c1,.,52.0*,.,.,.,.,53.1*
CC(C)(C)OC(=O)N1CCC(CC2CC(c3ccc(Cl)cc3)=NO2)(C(=O)NCC2CCCCC2)CC1 (centres undefined),0.4,66.6*,1.5,2.4,-0.2,3.6,18.4
CCc1nc(C)c(C(=O)N2CCCC(C(=O)Nc3cccc(-c4cccc(C)c4)c3)C2)o1 (centres undefined),-1.0,50.2*,-0.3,0.3,45.7,0.0,46.5*
CC(C)c1nc(SCC(=O)N2CCCCC2)c2c(=O)n(C)c(=O)n(C)c2n1,.,-5.3,.,.,.,.,.
Cn1ccnc1SCC(=O)NC1(C#N)CCCCC1,-0.8,8.2,-0.7,4.2,.,2.8,.
O=S(c1ccccc1O)S(=O)c1ccccc1O (centres undefined),.,3.6,.,.,.,.,.
CCOc1ccccc1NC(=O)CN(c1ccc(OC)cc1)S(=O)(=O)c1c(C)noc1C,-2.2,.,0.0,-4.1,.,2.6,.
Cc1cc(C)nc(Sc2ncnc(N)c2[N+](=O)[O-])n1,-1.2,61.3*,-0.3,-9.1,12.2,7.4,36.9
CCOC(=O)CCCCC(=O)c1[nH]c(=O)[nH]c1C[n+]1ccc(C)cc1,3.1,3.3,-0.6,0.4,2.7,4.0,.
Cc1nc2sc3c(c2c(=N)n1N)CC(C)(C)OC3,.,.,-0.5,-1.7,.,2.8,.
CC(C)CCNCC(O)CON=C1c2ccccc2-c2ccccc21 (centres undefined),3.0,64.2*,.,-1.0,28.5,-5.3,41.7*
COc1ccc(NC(=O)C2(C)Cc3c(-c4cccc(C(N)=O)c4)ccnc3O2)cc1 (centres undefined),.,60.8*,.,.,.,.,53.1*
N#C/C(C(N)=O)=c1/ccc2c(c1)N1C3=C(CCCC3)CC3CCCCC31N=2 (centres undefined),10.4,.,0.3,-3.3,10.0,-15.7,.
CC(C)c1ccc(C2C(C#N)=C(N)N3C(=C2C#N)Sc2ccccc23)cc1 (centres undefined),-6.4,.,-1.4,3.3,.,-4.5,.
COc1ccc(CNC(=S)Nc2ccc(F)c(Cl)c2)cc1,-1.3,2.6,.,1.1,5.7,-2.8,.
C[C@@H]1CN([C@H](C)CO)C(=O)c2c(c3ccccc3n2C)-c2ccccc2CO[C@H]1CN(C)Cc1ccc(Oc2ccccc2)cc1,.,59.1*,.,.,.,.,73.7*
CCOc1ccccc1-c1nc(-c2ccc(NC(=O)Cc3ccccc3OC)cc2)no1,-4.3,71.4*,0.2,1.7,19.7,2.8,45.9*
Cc1noc(C)c1COc1cccc(C(=O)OCC(=O)N2CC(=O)Nc3ccccc32)c1,-1.7,65.5*,0.2,-2.5,.,1.8,89.2*
CSc1nc2[nH]ncc2c(=O)n1-c1ccccc1,3.5,-8.3,-2.0,-3.8,-12.2,2.2,.
CCCC(C(=O)NC(C)(C)C)N(Cc1ccccc1)C(=O)c1snc(C(N)=O)c1N (centres undefined),.,69.0*,.,.,.,.,0.1
Cc1cc(C)c2nc(NC(=O)c3ccc([N+](=O)[O-])o3)sc2c1,0.1,63.8*,-0.4,-1.1,10.5,3.6,69.9*
SMILES,GSK3 alpha inh,H9c2 TAG inh,STK33 kinase inh,GSK3B inh,Hep lipid drop,LANA-H2B inh,TAG conf
O=C(NC1CCCCC1)C(c1ccccc1)N(Cc1ccc2c(c1)OCO2)C(=O)c1cnsn1 (centres undefined),-0.8,59.3*,1.5,-0.2,11.5,-8.5,41.3*
O=C(Nc1cccc(-c2csc(Nc3ccc(Cl)cc3)n2)c1)c1cccc(C(F)(F)F)c1,-4.1,54.0*,-0.1,-4.0,5.0,2.5,65.2*
O=C(N/N=C/c1cn(-c2cccs2)nc1-c1ccccc1)c1ccccc1Br,-3.6,.,-1.1,7.6,10.8,1.4,.
CCC(=O)N1c2ccc(S(=O)(=O)NCCc3ccccc3)cc2CC1C (centres undefined),-1.6,.,-1.0,-2.8,-0.7,-0.7,.
CCOC(=O)c1c(N)c(C#N)c2n1CCCC2,-1.2,-18.0,-0.6,-6.1,.,3.7,.
COc1ccc(CNC(=O)Nc2nc(C(N)Cc3ccc(C(F)(F)F)cc3)cs2)cc1 (centres undefined),.,61.3*,.,.,.,.,34.5
Cc1onc(-c2ccc(Cl)cc2Cl)c1-c1csc(N/N=C/c2ccccc2)n1,-3.2,60.6*,0.8,5.3,4.6,2.7,41.9*
Cc1ccc(OCC(=O)N(C)CC(=O)Nc2ccc(F)cc2)c([N+](=O)[O-])n1,-3.1,.,0.3,2.3,-3.4,-2.3,.
COC(=O)C1=C(c2ccc(OC)cc2)OC(=O)C1(C)C,4.0,60.5*,5.3,1.3,.,-1.0,-3.2
CCCCCCC(=O)Nc1nc(C)c(-c2csc(Nc3cc(OC)ccc3OC)n2)s1,-3.3,42.6,-0.2,2.0,.,0.3,.
C[C@H]1CN([C@@H](C)CO)C(=O)c2cc(NC(=O)Nc3cccc4ccccc34)ccc2O[C@@H]1CN(C)Cc1ccc(-c2ccccc2)cc1,-4.0,71.6*,1.4,.,.,1.4,70.5*
CC(C)c1nc(Cl)c(C#N)c2c1CCCC2,.,.,.,-3.9,2.0,6.5,.
O=C(Cn1cc(C(=O)C2CC2)c2ccccc21)NCc1ccc2c(c1)OCO2,-6.5,51.4*,-0.5,1.1,.,1.3,25.8
CCn1cc(CN2CCCC(C(=O)Nc3cccc(-c4cc5ccccc5[nH]4)c3)C2)cn1 (centres undefined),-0.7,.,0.4,1.3,-5.1,-2.6,.
CCN(C(=O)COC(=O)c1cc(-c2ccccc2)nc2ccc(Br)cc12)C1CCS(=O)(=O)C1 (centres undefined),-11.3,2.1,0.3,0.0,0.7,-1.6,.
CN(C)c1ccc(-c2noc(C3CCN(S(=O)(=O)c4cccc(Cl)c4)CC3)n2)cc1,0.7,.,-1.4,2.9,16.5,3.3,.
O=C(Nc1ccc2oc(-c3cccnc3)nc2c1)c1cc2ccccc2o1,-1.3,51.9*,0.1,-3.5,.,-2.8,24.6
